# Measurements published in article PMC3383288 (International Journal of Nanomedicine, 2012).
# Key:
# [1] = system: MDA-MB-231 human breast tumor; experiment: MDA-MB-231 human breast tumor xenograft model; assay type: in vivo, nude mice
# Summary of the method: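 3 × 10^6 cells in 50% Matrigel were injected subcutaneously into the backs of female 5-week-old nude mice. Dosing started on day 0: three tail-vein iv injections at 4-day intervals, with an untreated control group. Tumor volume and body weight were tracked. Points are means of seven mice with standard error.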
# [2] = Tissue distribution in tumor-bearing mice; assay type: in vivo, nude mice; settings: for AUC of DTX: native DTX 10 mg/kg
# Summary of the method: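 Female nude mice bearing subcutaneous xenografts (cells in 50% Matrigel) got a single iv dose when tumors reached about 400 mm3. Free drug was sampled at 0.083, 1, 6, 24 and 48 h (n = 3 per time). Heart blood was taken under ether into heparin, and plasma was spun at 4°C. Organs were rinsed, stored at −30°C and homogenized 25% w/w in PBS pH 7.4. Drug was quantified by reversed-phase HPLC at 40°C.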
# [3] = Toxicology study in cynomolgus monkeys; assay type: in vivo
# Summary of the method: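 Male cynomolgus monkeys aged 3–4 years (2.5–3.7 kg, n = 3) were dosed iv three times at 2-week intervals. Food consumption, general condition and body weight were followed for 42 days. White blood cell and neutrophil counts were monitored. Values are means of three monkeys with standard deviation.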
# [4] = once-every-3-week schedule; cited from earlier work
# advanced gastric cancer = settings: monotherapy, patients with advanced gastric cancer; cited from earlier work
# [5] = Toxicity dose-finding study in nude mice; assay type: in vivo
# [6] = Toxicology studies in mice; assay type: in vivo, mice (Crlj:CD1 (ICR)); settings: for ALT / AST / CRE / UN: native DTX 10 mg/kg iv x3 at 4-day intervals, one mouse
# Summary of the method: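 Male Crlj:CD1 (ICR) mice (n = 10) received iv dosing three times at 4-day intervals, and condition and body weight were followed for 49 days. Mice were killed one at a time for blood collection and autopsy, including macroscopic review of liver and bone marrow. AST, ALT, creatinine and urea nitrogen were run on a clinical chemistry analyzer, with hematology on an automated analyzer.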
# [7] = system: OCUM-2MLN human scirrhous gastric carcinoma; experiment: OCUM-2MLN orthotopic scirrhous gastric carcinoma model; assay type: in vivo, nude mice; settings: DTX 10 mg/kg; data not shown
# [8] = native DTX 3 mg/kg iv three times at 2-week intervals
structure (smiles),measurement,setting,value
"CC(=O)O[C@@]12CO[C@@H]1C[C@H](O)[C@@]1(C)C(=O)[C@H](O)C3=C(C)[C@@H](OC(=O)[C@H](O)[C@@H](NC(=O)OC(C)(C)C)c4ccccc4)C[C@@](O)([C@@H](OC(=O)c4ccccc4)[C@H]21)C3(C)C [Native DTX, Docetaxel]",maximum body weight loss,"[1]; native DTX 10 mg/kg iv x3, mice bearing MDA-MB-231 xenograft",approximately 10%
same,effect on tumor growth,"[1]; three injections at 4-day intervals, NC-6301 50 mg/kg, native DTX 10 mg/kg",transient and slight regression
same,AUC of DTX,[2]; Heart,9.5 μg/g or mL · h
same,AUC of DTX,[2]; Kidney,44.2 μg/g or mL · h
same,AUC of DTX,[2]; Liver,40.1 μg/g or mL · h
same,AUC of DTX,[2]; Lung,13.6 μg/g or mL · h
same,AUC of DTX,[2]; Plasma,6.7 μg/g or mL · h
same,AUC of DTX,[2]; Spleen,27.3 μg/g or mL · h
same,AUC of DTX,[2]; Tumor,12.6 μg/g or mL · h
same,time DTX in plasma remained over 0.1 μg/mL,[2]; native DTX 10 mg/kg iv,less than 5 hours
same,adverse effects,[3]; native DTX 3 mg/kg,adverse effects including gastrointestinal symptoms
same,additional weight lost compared with animals administered NC-6301,[3]; [8],up to 20%
same,white blood cell count and neutrophil count,[3]; [8],significantly decreased
same,decrease in food consumption,"[3]; native DTX 3 mg/kg, NC-6301 3 or 6 mg/kg, iv three times at 2-week intervals",critical decrease
same,MTD in humans,[4],100 mg/m^2
same,response rate,advanced gastric cancer,20%
same,MTD converted to human equivalent,"[5]; mouse MTD 10 mg/kg, three times at 4-day intervals",30.3 mg/m^2
same,body weight change,"[5]; native DTX 15 mg/kg vs less than 15 mg/kg, iv three times every 4 days",significant decrease in body weight
same,ALT,[6]; Day 1,28 U/L
same,AST,[6]; Day 1,85 U/L
same,CRE,[6]; Day 1,0.07 mg/dL
same,UN,[6]; Day 1,26.1 mg/dL
same,ALT,[6]; Day 7,44 U/L
same,AST,[6]; Day 7,239 U/L
same,CRE,[6]; Day 7,0.17 mg/dL
same,UN,[6]; Day 7,27.1 mg/dL
same,ALT,[6]; Day 10,23 U/L
same,AST,[6]; Day 10,91 U/L
same,CRE,[6]; Day 10,0.14 mg/dL
same,UN,[6]; Day 10,25.4 mg/dL
same,ALT,[6]; Day 14,19 U/L
same,AST,[6]; Day 14,62 U/L
same,CRE,[6]; Day 14,0.20 mg/dL
same,UN,[6]; Day 14,30.5 mg/dL
same,ALT,[6]; Day 21,24 U/L
same,AST,[6]; Day 21,71 U/L
same,CRE,[6]; Day 21,0.12 mg/dL
same,UN,[6]; Day 21,20.0 mg/dL
same,ALT,[6]; Day 28,22 U/L
same,AST,[6]; Day 28,65 U/L
same,CRE,[6]; Day 28,0.15 mg/dL
same,UN,[6]; Day 28,41.4 mg/dL
same,ALT,[6]; Day 35,46 U/L
same,AST,[6]; Day 35,171 U/L
same,CRE,[6]; Day 35,0.12 mg/dL
same,UN,[6]; Day 35,28.0 mg/dL
same,ALT,[6]; Day 42,27 U/L
same,AST,[6]; Day 42,83 U/L
same,CRE,[6]; Day 42,0.11 mg/dL
same,UN,[6]; Day 42,22.1 mg/dL
same,ALT,[6]; Day 49,22 U/L
same,AST,[6]; Day 49,56 U/L
same,CRE,[6]; Day 49,0.12 mg/dL
same,UN,[6]; Day 49,23.5 mg/dL
same,myelosuppression,"[6]; NC-6301 50 mg/kg, native DTX 10 mg/kg, data not shown",mild and transient
same,change in liver- or kidney-related blood test markers,"[6]; three injections, NC-6301 50 mg/kg, native DTX 10 mg/kg, 49 days",No significant change
same,body weight loss compared with NC-6301 at the higher dose,[7],worse
